In the library only some 2.1% were active in any assay of this set; here they are far more common.
VIM-2 inhibitor: blocks Pseudomonas aeruginosa VIM-2 metallo-beta-lactamase; purified VIM-2, nitrocefin hydrolysis, epi-absorbance fluorescence; inhibition, % at 5.6 µM; 290,000 tested, 0.89% active;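 active = inhibition above the mean of all tested compounds plus 3 SD, cutoff set per screening run, cut at about 7.5% in these data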;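 also: red hydrolysis product quenches plate fluorescence so inhibitors raise well fluorescence; 0% = enzyme with DMSO and 100% = DMSO without enzyme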
PKA-R1A activ: PKA-R1A complex activation; P00514+P68181; PKA-R1A dissociation, Cy5-IP20 fluorescence polarization; scaled: DMSO 0%, 113 µM cGMP 100%; activation, % at 11.4 µM; 340,000 tested, 0.083% active;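 active = percent activation above the mean of all tested compounds plus 3 SD, cut at about 19% in these data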;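 also: higher means more PKAc released from R1A so a rise in polarization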
MsrA inhibitor: inhibits bovine methionine sulfoxide reductase A. purified bovine MsrA, absorbance read-out. inhibition, % at 15.5 µM. 360,000 tested, 0.75% active. AID 651718;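 also: 0% = vehicle wells with enzyme and 100% = reference inhibitor wells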
IMP-1 inhibitor: blocks Pseudomonas aeruginosa IMP-1 metallo-beta-lactamase; purified IMP-1, nitrocefin hydrolysis, epi-absorbance fluorescence; inhibition, % at 5.6 µM; 290,000 tested, 0.45% active;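 active = inhibition above the mean plus 3 SD of all compounds in the same screening run, cut at about 4.5% in these data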;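 also: 0% = IMP-1 with DMSO and 100% = DMSO wells lacking enzyme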
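system = purified recombinant IMP-1 beta-lactamase | amount = 0.2 nM IMP-1, as dispensed | medium = HEPES buffer pH 7.1 with ZnSO4 and Brij 35 | times = 25 °C, 15 min preincubation, 25 min reaction | detection = plate fluorescence quenching by hydrolysis product, ex 480/em 530 nm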
bovine MsrA act: bovine methionine sulfoxide reductase A activation | purified bovine MsrA, absorbance read-out | activation, % at 10.6 µM | 360,000 tested, 0.3% active; in the data active = activation above about 7.5%;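 also: 0% = vehicle and 100% = reference activator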
PKA-R2B activ: activates the human PKA-R2B holoenzyme complex; activation, % at 11.4 µM; PKA-R2B holoenzyme dissociation, Cy5-IP20 fluorescence polarization; R2B truncated from residue 108, S112A mutant; 0% DMSO only, 100% 113 µM cGMP; 340,000 tested, 0.079% active; P22694+P31323;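 active = activation above a cutoff set at the mean over all compounds plus 3 SD, cut at about 18% in these data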;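 also: higher means more holoenzyme dissociation and a rise in polarization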
Target sequence (P31323 whole entry, looked up, other chains not shown, the tested form may be a part): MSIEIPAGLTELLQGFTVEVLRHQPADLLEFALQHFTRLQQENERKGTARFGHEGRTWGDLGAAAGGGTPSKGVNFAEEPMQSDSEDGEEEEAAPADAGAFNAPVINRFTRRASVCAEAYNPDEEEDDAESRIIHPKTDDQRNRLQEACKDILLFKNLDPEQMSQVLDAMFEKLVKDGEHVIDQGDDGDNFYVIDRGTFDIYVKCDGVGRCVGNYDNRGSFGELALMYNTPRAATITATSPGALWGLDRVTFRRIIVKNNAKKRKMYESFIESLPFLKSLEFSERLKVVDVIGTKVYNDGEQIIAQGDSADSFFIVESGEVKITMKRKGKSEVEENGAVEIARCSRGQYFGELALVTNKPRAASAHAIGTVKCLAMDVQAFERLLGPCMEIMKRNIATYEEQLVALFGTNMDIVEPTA
MsrA inh confirm: bovine MsrA inhibition, confirmed. shares compounds with MsrA inhibitor. purified bovine MsrA, absorbance read-out. inhibition, % at 15.5 µM. 2,300 tested, 41% active. AID 651822;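 also: coupled to thioredoxin reductase with NADPH and selenocystamine and DMSO as substrate; 0% = vehicle only and 100% = full effect of reference inhibitor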
* marks the source's active call; other numbers are inactive results; nt = no result given. Rule as the data show it, unless noted: active = inhibition above about 4.5%; inactive = the rest.

SMILES	VIM-2 inhibitor	PKA-R1A activ	MsrA inhibitor	IMP-1 inhibitor	bovine MsrA act	PKA-R2B activ	MsrA inh confirm
Cc1ccc(C(=O)C2C(=O)C3CCC2C3)cc1 (stereo unspecified)	nt	nt	0	nt	-3	nt	nt
Cc1cc(C)nc(NC(=O)c2cnc3sccn3c2=O)n1	-6	13	5.5*	-2	-5	7	4.7*
COc1ccc(-c2nc(-c3cccc(C)c3)no2)cc1OC	-1	1	nt	-1	-7	-3	nt
C#Cc1ccc([C@H]2C=C(C(=O)NCc3nc4ccccc4[nH]3)O[C@@H](OCc3ccc(CO)cc3)C2)cc1	nt	-14	2	nt	-13	3	nt
CCOC(=O)c1sc(N)c(C(N)=O)c1C	0	nt	4.9*	-1	-4	nt	0
Cc1ccc2nc(NC(=O)c3ccco3)sc2c1	-2	6	2	-2	-5	2	nt
Nc1nonc1-c1nc2ccccc2n1CC(=O)N/N=C/c1ccc(-c2ccccc2C(=O)O)o1	-3	-2	7.3*	-2	-8	-20	6.9*
COC(=O)[C@]12CCCCC=C1N(CCc1ccc(OC)c(OC)c1)C(=O)[C@H](CC(=O)NCC13CC4CC(CC(C4)C1)C3)C2	nt	nt	2	nt	nt	nt	nt
CCn1c(CNC(=O)c2ccccc2Br)nnc1SCC(=O)NC1=NCCS1	-3	2	6.5*	-2	-2	1	1
COc1ccc(CNS(=O)(=O)c2ccccc2Br)c(OC)c1	nt	nt	0	nt	nt	nt	nt
CN(C)C=NC(=O)/C(C#N)=C1\CCc2ccccc2N1	-1	-8	6.3*	0	-15	-15	3
CN1/C(=C\C(=O)COC(=O)c2ccc(O)cc2)C(C)(C)c2ccccc21	0	-1	5.2*	-1	-6	-5	2
O=C(NN=Cc1cc(Br)c(O)c(Br)c1)c1ccccc1NS(=O)(=O)c1cccs1	nt	14	6.1*	nt	-7	-6	4
Cn1c(=O)c2sccc2n2c(CCCC(=O)N3CCCCC3)nnc12	0	-12	0	-2	-1	4	nt
Cc1cccc(C)c1-n1nnnc1C(c1ccnc2ccccc12)N1CCN(C(=O)OCc2ccccc2)CC1 (stereo unspecified)	nt	nt	-1	nt	-2	nt	nt
CCOC(=O)c1ccccc1NC(=O)CN(c1ccccc1)S(=O)(=O)N(C)C	-1	-6	5.6*	-5	-2	-14	4
CC1CN(c2ncc(/C=N/NC(=O)c3ccccc3O)s2)CC(C)O1 (stereo unspecified)	-4	-3	6.4*	0	-5	-4	5.7*
CCC(C)NC(=O)c1cc2cc3ccc(OC)cc3nc2o1 (stereo unspecified)	2	-2	5.0*	0	-5	-1	5
COc1ccccc1/C=N\Nc1cn[nH]c(=O)c1Cl	-4	-16	5.8*	-2	-4	-14	4.7*
CC(=O)NC(CC(=O)OCC(=O)c1cc(C)ccc1C)c1ccccc1 (stereo unspecified)	nt	-8	-1	nt	3	-12	nt
Cc1[nH]c2ccccc2c1/C=N\NC(=O)c1ccco1	0	-1	6.6*	1	-10	-9	5.3*
O=C(O)c1ccc(/C=N/NC(=O)c2ccc(NS(=O)(=O)c3cccs3)cc2)cc1	0	-17	5.5*	-1	-5	-8	5.5*
Cc1ccc(NS(=O)(=O)c2cc(-c3n[nH]c(=O)c4ccccc34)ccc2C)cc1	-1	2	5.2*	-1	-1	-10	5.0*
COC(=O)C1=C(C)NC2=C(C(=O)CCC2)C1c1cn(Cc2ccc(Cl)cc2Cl)nc1-c1ccccc1 (stereo unspecified)	-4	-15	4	-3	-2	-2	nt
CN(C)c1ccc(/C=N/NC(=O)CCCO)cc1	-2	nt	5.9*	-2	-7	nt	4
SMILES	VIM-2 inhibitor	PKA-R1A activ	MsrA inhibitor	IMP-1 inhibitor	bovine MsrA act	PKA-R2B activ	MsrA inh confirm
O=C(N/N=C/C=N/NC(=O)c1ccco1)c1ccco1	-2	-5	7.6*	-2	-13	0	6.1*
O=C1NC(=O)N(C2CCCCC2)CC1Br (stereo unspecified)	nt	-8	1	nt	-3	-7	nt
C(=N\Nc1nc2ccccc2s1)/c1ccco1	-3	-16	6.2*	-4	-15	-14	5.5*
CC(=NCc1ccccc1)c1ccc(O)cc1O	nt	-9	2	nt	-6	-12	nt
CCOC(=O)c1sc(N)nc1C(F)(F)F	nt	4	1	nt	-3	-7	nt
CC(=O)Nc1cccc(NC(=O)CSc2nnnn2-c2ccc3c(c2)OCO3)c1	-2	nt	nt	-3	nt	nt	nt
C[C@H](CO)N1C[C@H](C)[C@H](CN(C)C(=O)Nc2ccc3c(c2)OCO3)OCc2cnnn2CCCC1=O	nt	nt	0	nt	nt	nt	nt
Cc1ccccc1-c1nnc(-c2ccc(Cl)cc2)o1	-5	-8	-1	-2	-10	-4	nt
Cc1cccc(C)c1NC(=O)/C(C#N)=C/c1cccs1	-1	-11	6.9*	0	-9	-10	4
Cc1cc(-c2ccc(Cl)cc2)n2nc(N)nc2n1	3	0	1	-3	-10	-9	nt
COc1cccc(-c2nc3ccccc3c(=O)o2)c1	-5	0	1	-3	-4	8	nt
Oc1ccc(/C=N/N=C/c2ccc(O)c(O)c2)cc1O	2	3	4.7*	-2	-6	3	6.4*
N#C/C(=C(/O)c1ccco1)c1nc2ccccc2[nH]1	-5	-7	7.2*	-4	-13	-7	4.6*
O=C(CN1C(=O)S/C(=C\C=C\c2ccccc2)C1=O)Nc1ccc(C(=O)O)cc1	-3	-12	6.6*	1	-11	-10	4
CCN(c1ccccc1)S(=O)(=O)c1nnc(NC(=O)c2ccco2)s1	-2	-11	5.9*	-3	-8	3	5.3*
O=[N+]([O-])c1ccc(Cl)c(S(=O)(=O)Nc2cccc(S(=O)(=O)NC3=NCCC3)c2)c1	nt	2	0	nt	-3	1	nt
COc1ccc(/C=C/C(=O)N2CCNC(=O)C2)c(OC)c1	-1	-18	4.8*	-1	-9	-9	3
N#Cc1c(SCC(=O)Nc2nccs2)sc2c(O)cc(=O)[nH]c12	-3	-7	4.9*	-1	-5	6	2
COc1ccc(S(=O)(=O)N2CCCCCC2)cc1C(=O)N1CCN(C(C)=O)CC1	nt	-4	0	nt	-2	-3	nt
CCOC(=O)/C(C#N)=C/Nc1ccccc1OC	1	2	12*	-2	-17	1	12*
COc1ccc(/C=C/C(=O)Nc2nc(C)c(C(=O)N(C)C)s2)cc1OC	-2	-4	5.7*	-2	-5	-3	5

Screens (PubChem BioAssay)
